Results on two compounds are retold here after ChEMBL document CHEMBL1155047, “Isolation, structure, and antibacterial activity of phaeosphenone from a Phaeosphaeria sp. discovered by antisense strategy” (J Nat Prod, 2008).

In assay [1] the test system is Staphylococcus aureus. Briefly: Inhibition of Staphylococcus aureus RNA synthesis. The class given is functional, organism-based. The method, boiled down:
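Mid-log S. aureus (A600 0.5–0.6) is exposed to increasing compound concentrations for 20 min at 37 °C with 1 µCi/mL 5,6-[3H]uracil. The reaction is stopped with 10% trichloroacetic acid, and cells are collected on glass-fibre filters. Incorporated label is counted by scintillation.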

The subject of assay [2] is Streptococcus pneumoniae. Put plainly: Antimicrobial activity against penicillin, quinoline and macrolide-sensitive Streptococcus pneumoniae CL2883 in CAMHB and 2.5 % lysed horse serum medium. In kind it is functional. The conditions noted are these: in the assay text read “lysed horse blood” for “lysed horse serum”. An outline of the steps:
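Broth MIC with 2-fold serial dilution in cation-adjusted Mueller Hinton broth plus 2.5% lysed horse blood, incubated 20 h at 37 °C, NCCLS guidelines. Endpoint is no visible growth.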

The subject of assay [3] is Staphylococcus aureus. Put plainly: Antimicrobial activity against methicillin-sensitive Staphylococcus aureus MB2865. In kind it is functional. An outline of the steps: (§1)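 Broth microdilution under NCCLS guidelines, with 2-fold serial compound dilutions. Cells are incubated at 37 °C for 20 h. MIC is the lowest concentration that prevents visible growth. The concentration giving 80% growth inhibition is also reported.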

The test system of another assay is Escherichia coli. Briefly: Antimicrobial activity against wild type Escherichia coli MB2884. In kind it is functional. An outline of the steps: as §1
In assay [4] the test system is Staphylococcus aureus. Briefly: Antimicrobial activity against Staphylococcus aureus RN450 assessed as zone size at 500 ug/ml by two-plate differential sensitivity assay. The conditions noted are these: read-out: IZ. In kind it is functional. An outline of the steps:
(§2)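 The S. aureus RN450 strains carry plasmid S1-782B, either with rpsD antisense RNA or with empty vector (control). Overnight cultures are grown in Miller's LB with 34 µg/mL chloramphenicol at 37 °C, 220 rpm, for 18–20 h. They are seeded 1:1000 of OD 3.0 into LB agar with 0.2% glucose and 15 µg/mL chloramphenicol; 12 mM xylose is added for the antisense strain only. Samples go into wells at 2-fold dilutions from 500 to 31.25 µg/mL. Zones are read after 18 h at 37 °C.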

The subject of assay [5] is Streptococcus pneumoniae. Put plainly: Antimicrobial activity against penicillin, quinoline and macrolide-sensitive Streptococcus pneumoniae CL2883 in isosensitet medium. In kind it is functional. The method, boiled down:
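Pneumococcal broth MIC run in Isosensitest medium with 2-fold serial compound dilutions, 37 °C for 20 h. The reading is the lowest concentration with no visible growth.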

The subject of the next assay is Haemophilus influenzae. Briefly: Antimicrobial activity against ampicillin, quinoline and macrolide-sensitive Haemophilus influenzae MB4572. The class given is functional. An outline of the steps: as §1
Another assay concerns Candida albicans. Briefly: Antimicrobial activity against wild type Candida albicans MY1055. The class given is functional. The method, boiled down: as §1
The subject of assay [6] is Staphylococcus aureus. Briefly: Antimicrobial activity against Staphylococcus aureus RN450 carrying plasmid S1-782B bearing antisense […] RNA assessed as zone size at 31.25 ug/ml by two-plate differential sensitivity assay. The class given is functional. The conditions noted are these: read-out: IZ. An outline of the steps: as §2
Assay [7] has as its system Staphylococcus aureus. Briefly: Antimicrobial activity against methicillin-sensitive Staphylococcus aureus ATCC 29213. The class given is functional. The method, boiled down:
as §1

Another assay deals with Bacillus subtilis. Briefly: Antimicrobial activity against wild type Bacillus subtilis MB964. The class given is functional. The method, boiled down:
as §1

Assay [8] has as its system Staphylococcus aureus. Put plainly: Antimicrobial activity against Staphylococcus aureus RN450 carrying plasmid S1-782B bearing antisense […] RNA assessed as zone size at 500 ug/ml by two-plate differential sensitivity assay. The conditions noted are these: read-out: IZ. The class given is functional. An outline of the steps:
as §2

The test system of assay [9] is Staphylococcus aureus. Briefly: Antimicrobial activity against Staphylococcus aureus RN450 assessed as zone size at 31.25 ug/ml by two-plate differential sensitivity assay. The class given is functional, organism-based. An outline of the steps:
as §2

Assay [10] has as its system Staphylococcus aureus. Put plainly: Antimicrobial activity against methicillin-sensitive Staphylococcus aureus MB2865 in presence of human serum. In kind it is functional.
The subject of the next assay is Enterococcus faecalis. Briefly: Antimicrobial activity against vancomycin-sensitive and macrolide-resistant Enterococcus faecalis CL8516. The class given is functional. An outline of the steps: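 Broth microdilution MIC under NCCLS guidelines in cation-adjusted Mueller Hinton broth unless stated otherwise; inoculum 10^5 CFU/mL; 2-fold serial compound dilutions in growth medium; 37 °C for 20 h. MIC read as lowest concentration preventing visible growth; a value for 80% growth inhibition also reported.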

Usually IC50 stands for the point on the concentration scale where inhibition reaches its midpoint. As a reminder, the MIC80 is an inhibitory concentration at the 80% level, which refers to growth in some studies and to a panel of isolates in others. Lower therefore signals greater potency.

In brackets after ≈: the same amount, converted by molar mass. Activity calls are given as the source filed them. No cut-off for these calls is given here.

With `Cc1cc(O)c2c(c1)C(=O)C1=C(C2=O)[C@@H](O)[C@@H](O)[C@@H](O)C1` [PLEOSPORONE], in the assay with Staphylococcus aureus [1], 6 µg/mL (≈ 20.7 µM) corresponded to half-maximal inhibition (IC50).
Take `Cc1cc(O)c2c(c1)C(=O)c1c(cc(C)c([C@H]3C[C@@H](O)C4=C(C(=O)C5=C(C4=O)[C@@H](O)CC[C@@H]5O)[C@H]3O)c1O)C2=O` [PHAEOSPHENONE]: the MIC was 64 µg/mL (≈ 117 µM) in the assay with Streptococcus pneumoniae [2]; 64 µg/mL (≈ 117 µM) with Staphylococcus aureus [3]; greater than 64 µg/mL with Escherichia coli; 8 µg/mL (≈ 14.6 µM) in the assay with Streptococcus pneumoniae [5]; greater than 64 µg/mL in the assay on Haemophilus influenzae; 8 µg/mL (≈ 14.6 µM) in the assay on Candida albicans. Also, the MIC against Staphylococcus aureus [7] is 32 µg/mL (≈ 58.6 µM); against Bacillus subtilis, 16 µg/mL (≈ 29.3 µM); in the assay with Staphylococcus aureus [10] it was greater than 64 µg/mL; in the assay with Enterococcus faecalis, 64 µg/mL (≈ 117 µM). Further, the MIC80 was found to be 32 µg/mL (≈ 58.6 µM) against Staphylococcus aureus [3] and 16 µg/mL (≈ 29.3 µM) against Staphylococcus aureus [7]. The zone of inhibition at 500 µg/mL in the assay with Staphylococcus aureus [4] came to 11.8 mm; with Staphylococcus aureus [8], 16 mm. For the same compound, the zone of inhibition at 31.25 µg/mL with Staphylococcus aureus [6] was 7 mm. Further, the result in the assay on Staphylococcus aureus [9] was inactive.
